PAFAH1B2 inh – PAFAH1B2 enzyme inhibitors, primary screen, biochemical, fluorescence polarization, human; Platelet-activating factor acetylhydrolase IB subunit alpha2 (Homo sapiens), P68402; recombinant PAFAH1B2, FP-rhodamine activity probe; inhibition, % at 3.39 µM; actives 1.2% (n = 340,000); AID 492953, 2010;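 active = inhibition above the mean of all tested compounds plus 3 SD, cut at about 24% in these data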
pPAFAH inh – pPAFAH enzyme inhibitors, primary screen, biochemical, fluorescence polarization, human; recombinant pPAFAH, FP-rhodamine probe fluorescence polarization; actives 1.5% (n = 330,000); inhibition, % at 3.39 µM; AID 463082, 2010;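 active = inhibition above the mean inhibition across the screen plus 3 SD, cut at about 25% in these data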;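 note: inhibitors block binding of the rhodamine activity-based probe so polarization drops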
Target sequence (Q13093 whole entry, looked up): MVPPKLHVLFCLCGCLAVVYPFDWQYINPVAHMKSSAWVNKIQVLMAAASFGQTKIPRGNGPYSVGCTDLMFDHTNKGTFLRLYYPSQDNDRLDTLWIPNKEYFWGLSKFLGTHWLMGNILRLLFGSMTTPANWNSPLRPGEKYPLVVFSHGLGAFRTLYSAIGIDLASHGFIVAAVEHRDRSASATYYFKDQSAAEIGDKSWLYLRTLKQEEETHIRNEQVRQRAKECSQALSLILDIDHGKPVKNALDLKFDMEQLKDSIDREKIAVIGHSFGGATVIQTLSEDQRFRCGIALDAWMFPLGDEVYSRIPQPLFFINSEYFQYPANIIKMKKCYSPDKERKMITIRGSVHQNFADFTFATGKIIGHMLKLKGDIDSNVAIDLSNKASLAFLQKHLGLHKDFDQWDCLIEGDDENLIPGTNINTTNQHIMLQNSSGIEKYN
PAFAH1B3 inh – PAFAH1B3 enzyme inhibitors, primary screen, biochemical, fluorescence polarization, human; Platelet-activating factor acetylhydrolase IB subunit alpha1 (Homo sapiens), Q15102; recombinant PAFAH1B3, FP-rhodamine probe; inhibition, % at 3.39 µM; actives 0.28% (n = 340,000); AID 492972, 2010;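 active = inhibition above the screen-wide average of all tested compounds plus 3 SD, cut at about 25% in these data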
Target sequence (Q15102 whole entry, looked up): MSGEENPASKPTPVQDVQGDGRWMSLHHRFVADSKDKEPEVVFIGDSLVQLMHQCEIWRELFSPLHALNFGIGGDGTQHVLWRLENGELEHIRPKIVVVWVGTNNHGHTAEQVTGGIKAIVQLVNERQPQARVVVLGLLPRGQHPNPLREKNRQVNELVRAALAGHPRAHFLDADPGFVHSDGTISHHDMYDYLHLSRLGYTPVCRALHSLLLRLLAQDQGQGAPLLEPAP
PAFAH2 inh – PAFAH2 enzyme inhibitors, primary screen, biochemical, fluorescence polarization, human; recombinant PAFAH2, FP-rhodamine activity probe; inhibition, % at 3.39 µM; AID 492956, 2010; Platelet-activating factor acetylhydrolase 2, cytoplasmic (Homo sapiens), Q99487; actives 0.99% (n = 340,000);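 active = inhibition above the mean over all tested compounds plus 3 SD, cut at about 30% in these data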;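 note: inhibitors block probe labeling of enzyme so polarization drops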
Apaf1 inhib – inhibitors of human Apaf-1 apoptosome, primary screen, biochemical, DEVD-Rh110 fluorescence, uHTS; reconstituted apoptosome caspase-3 activity; inhibition, % at 20 µM; actives 0.71% (n = 330,000); AID 489030, 2010; active = inhibition of at least 40% at 20 µM
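Assay system – apoptosome proteins · Medium – Hepes buffer, pH 7.5 · Also added – cytochrome c with DEVD-Rh110 · Timing – 30 min compound preincubation, 50 min activation, room temperature · Detection – Rh110 fluorescence, excitation 480 nm, emission 540 nm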
PAFAH2 confirm – PAFAH2 enzyme inhibitors, confirmation, biochemical, fluorescence polarization, human; shares compounds with PAFAH2 inh; recombinant PAFAH2, FP-rhodamine activity probe; inhibition, % at 3.39 µM; actives 65% (n = 2,300); AID 493030, 2011;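 active = mean inhibition over three repeats above a set limit taken from the earlier primary screen, cut at about 30% in these data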;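 note: inhibitor blocks binding of rhodamine activity probe so polarization falls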
Hits are given with their value; i = inactive; nt = no result given. This is a sample that favours compounds with a hit; in the whole collection about 3.1% have one here.

SMILES | PAFAH1B2 inh | pPAFAH inh | PAFAH1B3 inh | PAFAH2 inh | Apaf1 inhib | PAFAH2 confirm
COc1ccc(S(=O)(=O)N(C)C[C@H]2Oc3ccc(NC(=O)C4CC4)cc3C(=O)N([C@H](C)CO)C[C@@H]2C)cc1 | i | i | i | i | i | nt
CCN(CC(=O)Nc1ccccc1OC)C(=O)CN1C(=O)NC(C)(c2ccc(C)cc2)C1=O (stereo not drawn) | i | i | i | i | i | nt
O=C(COC(=O)C12CC3CC(CC(O)(C3)C1)C2)Nc1ccc(OC(F)F)cc1 | i | nt | i | 45.2 | i | i
CN(C(=O)COC(=O)c1ccc2c(c1)OCO2)C1CCCCC1 | i | i | i | 66.7 | i | 67.1
COc1ccc(C(=O)CCC(=O)N2CCN(c3ccc([N+](=O)[O-])cc3)CC2)cc1 | i | i | i | i | i | nt
COc1ccc(NC(=O)CSCC(=O)N(C)Cc2cccc(OC)c2OC)cc1 | i | i | i | i | i | nt
O=C(NC(=S)N1CCCC1)c1ccccc1F | i | i | i | i | i | nt
CC1CCCC(NC(=O)COC(=O)c2ccc3c(c2)OCCO3)C1C (stereo not drawn) | i | i | i | 83.6 | i | 76.5
CCOc1ccccc1-c1nc(-c2cc3ccc(C)cc3[nH]c2=O)no1 | i | i | i | 52 | i | 32
O=C1CCCC2=C1C(c1cccc(O)c1)C1=C(N2)c2ccccc2C1=O (stereo not drawn) | i | i | i | 29.7 | i | i
N#Cc1ccccc1NC(=O)COC(=O)c1cccs1 | i | i | i | 84.1 | i | 62.6
COc1ccc(CN(C2CC2)S(=O)(=O)c2ccccc2Br)cc1 | i | i | i | i | i | nt
COc1ccc(NC(=O)CN2CC(c3ccccc3)CC2=O)cc1OC (stereo not drawn) | i | i | i | i | i | nt
COc1ccc(C2Nc3cccc4cccc(c34)N2)cc1Br | i | i | i | i | i | nt
Cc1cc(C(=O)OCC(=O)NC(C)c2ccc(F)cc2)c(C)o1 (stereo not drawn) | i | i | i | 48.3 | i | 34.4
O=C1OCCC1Sc1nc2ccccc2n1-c1ccccc1 (stereo not drawn) | i | i | i | i | i | nt
CCOc1ccc2nc(N(CCCN(C)C)C(=O)c3ccc(S(=O)(=O)N4CCCC4)cc3)sc2c1 | i | i | i | i | i | nt
CC(C)c1ccc(S(=O)(=O)N2CCN(C(C)C(=O)Nc3ccccc3-c3ccccc3)CC2)cc1 (stereo not drawn) | i | i | i | i | i | nt
Cc1ccc(C(=O)OC2CCS(=O)(=O)c3sccc32)cc1 (stereo not drawn) | i | i | i | i | i | nt
CCC(=O)Nc1ccc(C(=O)OCc2ccc(Cl)c(Cl)c2)cc1 | i | i | i | 36.1 | i | 46.8
O=S(=O)(NN=Cc1ccc(O)cc1O)c1cc(Cl)c(Cl)cc1Cl | i | nt | i | i | nt | nt
O=C(NCc1ccccn1)C(=O)NCC1OCCN1S(=O)(=O)c1ccc(F)cc1 (stereo not drawn) | i | i | i | i | i | nt
CC1CCCC(NC(=O)COC(=O)/C=C/c2ccc([N+](=O)[O-])cc2)C1C (stereo not drawn) | i | i | i | 61.9 | i | i
COc1ccc(C(=O)N2CCc3ccc(NC(=O)c4ccccn4)cc3C2)cc1F | i | nt | i | i | i | nt
Cc1ccc(NC(=O)COC(=O)c2ccnn2C)cc1 | i | i | i | i | i | nt
SMILES | PAFAH1B2 inh | pPAFAH inh | PAFAH1B3 inh | PAFAH2 inh | Apaf1 inhib | PAFAH2 confirm
C=CCSC1=N/C(=C\c2cc(OCC)c(OC(C)=O)c([N+](=O)[O-])c2)C(=O)S1 | i | i | i | 60 | i | 65
Cc1ccc(C(=O)OCC(=O)NC(C)c2ccccc2)cc1C (stereo not drawn) | i | i | i | 74.7 | i | 62.6
O=C(Nc1cccnc1)c1cc(-c2ccc(Cl)cc2Cl)on1 | i | i | i | i | i | nt
O=S(=O)(O)c1cccc2cccc(Nc3ccccc3)c12 | i | i | i | 30.7 | i | i
COc1ccccc1C/C(N)=N/OC(=O)/C=C/c1ccccc1 | i | i | i | 69 | i | 72
CCN(CC)C(=O)CSc1nc2c(sc(=S)n2-c2ccccc2)c(=O)n1-c1ccccc1OC | i | nt | i | 37 | i | i
Cc1cc(C(=O)OCC(=O)NC(C)c2ccccc2)c(C)o1 (stereo not drawn) | i | i | i | 31.6 | i | i
COc1cc(OC)c(NC(=O)Nc2ccc(OC)c(OC)c2)cc1Cl | i | i | i | i | i | nt
COc1ccc(C(=O)N/N=C/c2ccc3cccc(O)c3n2)cc1 | i | i | i | 35.4 | i | i
COc1cccc(/C=C/C(=O)OCC(=O)NC2CCCCCCC2)c1 | i | i | i | 95.8 | i | 82.2
Cc1ccc(S(=O)(=O)N2CCOCC2)cc1C(=O)Nc1cc(S(=O)(=O)N2CCCCC2)ccc1O | i | nt | i | 30 | nt | i
CSc1ccc(S(=O)(=O)NC2CC2)cc1 | i | i | i | i | i | nt
CC(C)NC(=O)COC(=O)c1cccc(NS(=O)(=O)/C=C/c2ccccc2)c1 | i | i | i | 37.5 | i | i
COc1ccccc1CNCCS(=O)(=O)NN1CCOCC1 | i | i | i | i | i | nt
CCCCC(=O)Nc1cc(OC)c(NC(=S)Nc2ccc(OC)cc2)cc1OC | i | nt | i | i | nt | nt
CC(=O)N1c2ccc(S(=O)(=O)NCCC(=O)N3CCC(C)CC3)cc2CC1C (stereo not drawn) | i | i | i | i | i | nt
CC1(C)C(/C=C/C=C/C=C/C=C2\N(CCCCS(=O)(=O)O)c3ccc4ccccc4c3C2(C)C)=[N+](CCCCS(=O)(=O)[O-])c2ccc3ccccc3c21 | i | 29 | i | 43 | i | i
COc1ccc(Cl)cc1C(=O)OCC(=O)NC1CCCC(C)C1C (stereo not drawn) | i | nt | i | 34.8 | i | i
CCN(C(=O)COC(=O)c1cc([N+](=O)[O-])ccc1N1CCOCC1)C1CCCCC1 | i | i | i | i | i | nt
O=C(COC(=O)/C=C/c1ccco1)Nc1cc(S(=O)(=O)N2CCOCC2)ccc1Cl | i | i | i | 41.8 | i | 37.0
Cc1ccc(C(=O)/C=C/NNC(=O)c2ccccc2O)cc1 | i | i | i | i | i | nt
O=C(NC1CCCC1)c1ccc2nc[nH]c2c1 | i | i | i | i | i | nt
CN(CC(=O)Nc1cccc(F)c1)C(=O)CN1C(=O)NC2(CCCC2)C1=O | i | i | i | i | i | nt
